We go through six compounds from ChEMBL document CHEMBL1123134, “Diterpenoid sweeteners. Synthesis and sensory evaluation of stevioside analogues with improved organoleptic properties” (1985).

What all share (type): functional
Experiment [1] is filed under the species Homo sapiens. Briefly: Sensory evaluation was done for sweetness at a concentration of 750 p.p.m. against compound potency calculated on weight basis. An outline of the steps:
(§1)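 Sweetness tasted in solutions held near pH ~7, so carboxylic acids are ionized. Potency is reported two ways: on a weight basis (Pw) and on a molar basis (Pm).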

The species entered for experiment [2] is Homo sapiens. Kind of experiment: Sensory evaluation was done for sweetness at a concentration of 750 p.p.m. against compound potency calculated on a molar basis. An outline of the steps:
as §1

Experiment [3] is filed under the species Homo sapiens. Briefly: Sensory evaluation was done at a concentration of 750 p.p.m. against property of sweetness. An outline of the steps:
(§2)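 Aqueous sample solutions were tasted at about pH 7, so carboxylic acids were in ionized form.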

The species named for experiment [4] is Homo sapiens. Briefly: Sensory evaluation was done for sweetness at a concentration of 750 p.p.m. against sample intensity relative to 10% sucrose. Summed up:
as §1

The species named for experiment [5] is Homo sapiens. Briefly: Sensory evaluation was done at a concentration of 750 p.p.m. against other properties. Summed up:
as §2

The species named for experiment [6] is Homo sapiens. Kind of experiment: Sensory evaluation was done at a concentration of 750 p.p.m. against property of bitterness. Summed up:
as §2

The species entered for experiment [7] is Homo sapiens. Kind of experiment: Sensory evaluation was done at a concentration of 615 p.p.m. against other properties. An outline of the steps: as §2
For experiment [8], the species on record is Homo sapiens. Kind of experiment: Sensory evaluation was done at a concentration of 615 p.p.m. against property of bitterness. An outline of the steps: as §2
The species named for experiment [9] is Homo sapiens. Kind of experiment: Sensory evaluation was done for sweetness at a concentration of 615 p.p.m. against compound potency calculated on weight basis. An outline of the steps:
as §1

For experiment [10], the species on record is Homo sapiens. Kind of experiment: Sensory evaluation was done at a concentration of 615 p.p.m. against property of sweetness. Summed up:
as §2

For experiment [11], the species on record is Homo sapiens. Briefly: Sensory evaluation was done for sweetness at a concentration of 615 p.p.m. against compound potency calculated on a molar basis. An outline of the steps:
as §1

The species entered for experiment [12] is Homo sapiens. Kind of experiment: Sensory evaluation was done for sweetness at a concentration of 615 p.p.m. against sample intensity relative to 10% sucrose. Summed up:
as §1

The species entered for experiment [13] is Homo sapiens. Kind of experiment: Sensory evaluation was done for sweetness at a concentration of 1000 p.p.m. against compound potency calculated on weight basis. Summed up:
(§3)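 Solutions were tasted at about pH 7. Sweetness potency was expressed two ways: Pw, calculated on a weight basis, and Pm, calculated on a molar basis.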

The species entered for experiment [14] is Homo sapiens. Kind of experiment: Sensory evaluation was done for sweetness at a concentration of 1000 p.p.m. against sample intensity relative to 10% sucrose. Summed up: as §2
The species entered for experiment [15] is Homo sapiens. Kind of experiment: Sensory evaluation was done for sweetness at a concentration of 1000 p.p.m. against compound potency calculated on a molar basis. An outline of the steps: as §3
The species entered for experiment [16] is Homo sapiens. Briefly: Sensory evaluation was done at a concentration of 1000 p.p.m. against other properties. An outline of the steps: as §2
The species entered for experiment [17] is Homo sapiens. Kind of experiment: Sensory evaluation was done at a concentration of 1000 p.p.m. against property of bitterness. Summed up:
as §2

The species entered for experiment [18] is Homo sapiens. Kind of experiment: Sensory evaluation was done at a concentration of 1000 p.p.m. against property of sweetness. Summed up: as §2
The species entered for experiment [19] is Homo sapiens. Briefly: Sensory evaluation was done for sweetness at a concentration of 631 p.p.m. against compound potency calculated on a molar basis. An outline of the steps:
as §1

The species entered for experiment [20] is Homo sapiens. Briefly: Sensory evaluation was done for sweetness at a concentration of 631 p.p.m. against compound potency calculated on weight basis. An outline of the steps: as §1
For experiment [21], the species on record is Homo sapiens. Briefly: Sensory evaluation was done at a concentration of 631 p.p.m. against other properties. An outline of the steps: as §2
Experiment [22] is filed under the species Homo sapiens. Kind of experiment: Sensory evaluation was done at a concentration of 631 p.p.m. against property of bitterness. Summed up: as §2
The species named for experiment [23] is Homo sapiens. Kind of experiment: Sensory evaluation was done at a concentration of 631 p.p.m. against property of sweetness. Summed up:
as §2

Experiment [24] is filed under the species Homo sapiens. Briefly: Sensory evaluation was done for sweetness at a concentration of 631 p.p.m. against sample intensity relative to 10% sucrose. Summed up: as §1
The species named for experiment [25] is Homo sapiens. Briefly: Sensory evaluation was done at a concentration of 534 p.p.m. against other properties. An outline of the steps:
as §2

Experiment [26] is filed under the species Homo sapiens. Kind of experiment: Sensory evaluation was done at a concentration of 534 p.p.m. against property of bitterness. An outline of the steps: as §2
The species entered for experiment [27] is Homo sapiens. Briefly: Sensory evaluation was done for sweetness at a concentration of 534 p.p.m. against compound potency calculated on weight basis. Summed up: as §1
The species named for experiment [28] is Homo sapiens. Briefly: Sensory evaluation was done at a concentration of 534 p.p.m. against property of sweetness. Summed up:
as §2

The species named for experiment [29] is Homo sapiens. Briefly: Sensory evaluation was done for sweetness at a concentration of 534 p.p.m. against compound potency calculated on a molar basis. An outline of the steps:
as §1

For experiment [30], the species on record is Homo sapiens. Briefly: Sensory evaluation was done for sweetness at a concentration of 534 p.p.m. against sample intensity relative to 10% sucrose. An outline of the steps: as §1
The species named for experiment [31] is Homo sapiens. Kind of experiment: Sensory evaluation was done for sweetness at a concentration of 650 p.p.m. against compound potency calculated on weight basis. Summed up:
as §1

Experiment [32] is filed under the species Homo sapiens. Kind of experiment: Sensory evaluation was done for sweetness at a concentration of 650 p.p.m. against compound potency calculated on a molar basis. Summed up:
as §1

The species named for experiment [33] is Homo sapiens. Briefly: Sensory evaluation was done for sweetness at a concentration of 650 p.p.m. against sample intensity relative to 10% sucrose. Summed up: as §1
Experiment [34] is filed under the species Homo sapiens. Briefly: Sensory evaluation was done at a concentration of 650 p.p.m. against other properties. Summed up:
as §2

The species entered for experiment [35] is Homo sapiens. Briefly: Sensory evaluation was done at a concentration of 650 p.p.m. against property of bitterness. An outline of the steps:
as §2

Experiment [36] is filed under the species Homo sapiens. Kind of experiment: Sensory evaluation was done at a concentration of 650 p.p.m. against property of sweetness. An outline of the steps:
as §2

Regarding `COC(=O)[C@H](Cc1ccccc1)NC(=O)[C@@H](N)CC(=O)O` [ASPARTAME], the Pw in the experiment listed under Homo sapiens [1] is given as 130. Also, the Pm in the experiment filed under Homo sapiens [2] is reported as 85. In addition, the results for the Sensory evaluation in the experiment listed under Homo sapiens [3], in the experiment listed under Homo sapiens [5] and in the experiment listed under Homo sapiens [6] were 100, 0 and 0, respectively. In the experiment filed under Homo sapiens [4], this compound returned an Ip of 1.
Consider `C=C1C[C@@]23CC[C@H]4[C@@](C)(CCC[C@@]4(C)C(=O)OCCC(N)C(=O)O)[C@@H]2CC[C@]1(O[C@@H]1O[C@@H](CO)[C@@H](O)[C@H](O)[C@@H]1O[C@@H]1O[C@@H](CO)[C@@H](O)[C@H](O)[C@@H]1O)C3` (stereo partly specified), for which the values for the Sensory evaluation in the experiment listed under Homo sapiens [7], in the experiment filed under Homo sapiens [8] and in the experiment listed under Homo sapiens [10] were 5, 35 and 60, respectively. For the same compound, the Pw in the experiment listed under Homo sapiens [9] is recorded as 200. For the same compound, in the experiment filed under Homo sapiens [11], the Pm is on record as 420. The compound also came in with an Ip in the experiment filed under Homo sapiens [12] of 1.2.
In the case of `C=C1C[C@@]23CC[C@H]4[C@@](C)(CCC[C@@]4(C)C(=O)[O-])[C@@H]2CC[C@]1(O[C@@H]1O[C@@H](CO)[C@@H](O)[C@H](O)[C@@H]1O[C@@H]1O[C@@H](CO)[C@@H](O)[C@H](O)[C@@H]1O)C3.[Na+]` [Steviolbioside], the Pw in the experiment filed under Homo sapiens [13] is on record as 100. For the same compound, the Ip in the experiment listed under Homo sapiens [14] is 1. Moreover, in the experiment filed under Homo sapiens [15], the Pm is 190. Besides, the Sensory evaluation was 0 in the experiment filed under Homo sapiens [16], 35 in the experiment listed under Homo sapiens [17] and 65 in the experiment listed under Homo sapiens [18].
Take `C=C1C[C@@]23CC[C@H]4[C@@](C)(CCC[C@@]4(C)C(=O)OCCC(S(=O)(=O)[O-])S(=O)(=O)[O-])[C@@H]2CC[C@]1(O[C@H]1O[C@H](CO)[C@@H](O)[C@H](O)[C@H]1O[C@@H]1O[C@H](CO)[C@@H](O)[C@H](O)[C@H]1O)C3.[Na+].[Na+]`: the Pm in the experiment listed under Homo sapiens [19] is 310. In addition, the Pw in the experiment filed under Homo sapiens [20] was 120. Also, the values for the Sensory evaluation in the experiment filed under Homo sapiens [21], in the experiment filed under Homo sapiens [22] and in the experiment listed under Homo sapiens [23] were 4, 0 and 96, respectively. For the same compound, the Ip in the experiment listed under Homo sapiens [24] is given as 0.8.
As to `C=C1C[C@@]23CC[C@H]4[C@@](C)(CCC[C@@]4(C)C(=O)OCCCS(=O)(=O)[O-])[C@@H]2CC[C@]1(O[C@H]1O[C@H](CO)[C@@H](O)[C@H](O)[C@H]1O[C@@H]1O[C@H](CO)[C@@H](O)[C@H](O)[C@H]1O)C3.[Na+]`, the Sensory evaluation worked out at 4 in the experiment listed under Homo sapiens [25], 4 in the experiment listed under Homo sapiens [26] and 92 in the experiment filed under Homo sapiens [28]. Further, the Pw in the experiment filed under Homo sapiens [27] is 160. In the experiment filed under Homo sapiens [29], the Pm is given as 360. Besides, in the experiment listed under Homo sapiens [30], the Ip is reported as 0.8.
As to `C=C1C[C@@]23CC[C@H]4[C@@](C)(CCC[C@@]4(C)C(=O)OC(CCN)C(=O)O)[C@@H]2CC[C@]1(O[C@@H]1O[C@@H](CO)[C@@H](O)[C@H](O)[C@@H]1O[C@@H]1O[C@@H](CO)[C@@H](O)[C@H](O)[C@@H]1O)C3` (stereo partly specified), the Pw in the experiment listed under Homo sapiens [31] was 170. The Pm in the experiment filed under Homo sapiens [32] is 360. This compound also returned an Ip in the experiment filed under Homo sapiens [33] of 1.1. Also, the results for the Sensory evaluation in the experiment filed under Homo sapiens [34], in the experiment filed under Homo sapiens [35] and in the experiment filed under Homo sapiens [36] were 3, 18 and 79, respectively.
